Published values from different studies.
Lines come from different studies, so protocols differ.
Target: Cyclin-dependent kinase-like 1 (CDKL1, Homo sapiens, UniProt Q00532)

For `NS(=O)(=O)c1cc(NC(=O)C2(c3ccccc3Cl)CC2)ccc1Oc1cccc(Cl)c1`, the remaining binding was 99% (binding; competition with immobilised ligand; 1 µM).
The ΔTm of `CCC1(CC)NC(=O)c2c(c3ccc(Cl)c(Cl)c3n2C)C1C#N` (centres unmarked) is reported as 0 °C (thermal stability; DSF; 10 µM).
`Cc1ccc(C(=O)Nc2ccc(CN3CCN(C)CC3)c(C(F)(F)F)c2)cc1C#Cc1cnc2cccnn12` gave a remaining activity of 85% (enzyme activity; 23.5 nM).
With `COc1cc(Cl)c(C(=O)N[C@@H](CN[C@H]2CC[C@@H](N)CC2)Cc2ccc(C#N)cc2)cc1-c1ccc(CN[C@H](C)c2ccc(C)cc2)o1` the remaining activity was 101% (enzyme activity; inhibitor; 1 µM).
`Cn1c2c(Cl)c(Cl)ccc2c2cc(N)[nH]c(=O)c21` has a ΔTm of 0.3 °C (thermal stability; DSF; 10 µM).
For `Nc1ncnc2occ(-c3ccc(NC(=O)Nc4cc(C(F)(F)F)ccc4F)cc3)c12`, the remaining signal was 0.55% (cell-free assay; 20 µM).
With `CO[C@@H](C)c1c(Nc2ccc([C@@H](N(C)C(=O)C3CCS(=O)(=O)CC3)C(F)(F)F)cc2)cnc2cc(Cl)nn12` the remaining binding was 74% (cell-free assay; competition with immobilised ligand; 1 µM).
`CN1CC(Oc2cnc(C#N)cc2-c2ccn3nc(NC(=O)C4CC4)cc3c2)C1` gave an inhibition of 5% (enzyme activity; inhibitor; 1 µM).
